Measured values reported in ChEMBL document CHEMBL5344453, “Selective Recognition of c-KIT 1 G-Quadruplex by Structural Tuning of Heteroaromatic Scaffolds and Side Chains” (ACS Med Chem Lett, 2024).

Experiments:
Type in all cases: functional
K562 [1] = test: Attenuation of proto-oncogene expression in human c-KIT-positive K562 cells assessed as reduction in c-KIT oncogene expression at 2 uM measured after 24 hrs by qRT-PCR analysis relative to control
Outline: (§1)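 K562 leukemia cells treated for 24 h. c-KIT, c-MYC and BCL-2 mRNA measured by qRT-PCR, with each gene normalized to 18s housekeeping gene expression. Reduction expressed relative to untreated cells.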

K562 [2] = test: Attenuation of proto-oncogene expression in human c-KIT-positive K562 cells assessed as reduction in c-KIT oncogene expression at 4 uM measured after 24 hrs by qRT-PCR analysis relative to control; outline: as §1
K562 [3] = test: Attenuation of proto-oncogene expression in human c-KIT-positive K562 cells assessed as reduction in c-MYC oncogene expression at 2 uM measured after 24 hrs by qRT-PCR analysis relative to control; outline: as §1
K562 [4] = test: Attenuation of proto-oncogene expression in human c-KIT-positive K562 cells assessed as reduction in BCL-2oncogene expression at 2 uM measured after 24 hrs by qRT-PCR analysis relative to control; outline: as §1
K562 [5] = test: Attenuation of proto-oncogene expression in human c-KIT-positive K562 cells assessed as reduction in BCL-2oncogene expression at 4 uM measured after 24 hrs by qRT-PCR analysis relative to control; outline: as §1
[6] = Reduction of c-KIT oncogene expression in human K562 cells transfected with c-KIT plasmid construct assessed as reduction in luciferase expression at 2 uM measured after 36 hrs by luciferase reporter assay
Outline: (§2)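 K562 cells transfected with luciferase-expressing plasmids carrying the promoter G-quadruplex sequence of c-KIT, c-MYC or BCL-2, then ligand-treated. Relative luciferase expression measured.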

[7] = Reduction of c-KIT oncogene expression in human K562 cells transfected with c-KIT plasmid construct assessed as reduction in luciferase expression at 4 uM measured after 36 hrs by luciferase reporter assay; outline: as §2
[8] = Reduction of c-MYC oncogene expression in human K562 cells transfected with c-MYC plasmid construct assessed as reduction in luciferase expression at 2 uM measured after 36 hrs by luciferase reporter assay; outline: as §2
[9] = Reduction of c-MYC oncogene expression in human K562 cells transfected with c-MYC plasmid construct assessed as reduction in luciferase expression at 4 uM measured after 36 hrs by luciferase reporter assay; outline: as §2
[10] = Reduction of BCL-2 oncogene expression in human K562 cells transfected with BCL-2 plasmid construct assessed as reduction in luciferase expression at 2 uM measured after 36 hrs by luciferase reporter assay; outline: as §2
[11] = Reduction of BCL-2 oncogene expression in human K562 cells transfected with BCL-2 plasmid construct assessed as reduction in luciferase expression at 4 uM measured after 36 hrs by luciferase reporter assay; outline: as §2
[12] = Reduction of c-KIT protein expression in human K562 cells at 2 uM measured after 24 hrs by Western blotting analysis relative to control
Outline: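 Lysates of treated K562 cells probed by Western blot for c-KIT protein, with GAPDH as housekeeping reference.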

K562 [13] = test: Induction of DNA damage in human K562 cells assessed as cells exhibiting DNA damage at 5.5 uM incubated for 24 hrs by DNA damage assay (reference value: 10.8%)
K562 [14] = test: Induction of DNA damage in human K562 cells assessed as cells exhibiting DNA damage at 11 uM incubated for 24 hrs by DNA damage assay (reference value: 10.8%)

**Q.** With C[n+]1ccc(-c2c3nc(c(-c4cc[n+](C)cc4)c4ccc([nH]4)c(-c4cc[n+](C)cc4)c4nc(c(-c5cc[n+](C)cc5)c5ccc2[nH]5)C=C4)C=C3)cc1.[Cl-].[Cl-].[Cl-].[Cl-] [TMPYP4 CHLORIDE] as the compound, how does the inhibition at 2 µM (K562 [1]) read?
**A.** Its inhibition at 2 µM is 30%.

**Q.** What about the inhibition at 4 µM (K562 [2]) of the same compound?
**A.** The inhibition at 4 µM was 48%.

**Q.** And the inhibition at 2 µM (K562 [3])?
**A.** Its inhibition at 2 µM is 11%.

**Q.** What about the inhibition at 2 µM (K562 [4]) of the same compound?
**A.** The inhibition at 2 µM was 37%.

**Q.** And the inhibition at 4 µM (K562 [5])?
**A.** The inhibition at 4 µM was 45%.

**Q.** What about the inhibition at 2 µM [6] of the same compound?
**A.** Its inhibition at 2 µM is 20.1%.

**Q.** What about the inhibition at 4 µM [7] of the same compound?
**A.** The inhibition at 4 µM was 34.1%.

**Q.** What about the inhibition at 2 µM [8] of the same compound?
**A.** The inhibition at 2 µM was 24.4%.

**Q.** And the inhibition at 4 µM [9]?
**A.** Its inhibition at 4 µM is 45.3%.

**Q.** And the inhibition at 2 µM [10]?
**A.** Its inhibition at 2 µM is 20.7%.

**Q.** What about the inhibition at 4 µM [11] of the same compound?
**A.** Its inhibition at 4 µM is 39.7%.

**Q.** And the inhibition at 2 µM [12]?
**A.** Its inhibition at 2 µM is 10%.

**Q.** What about the Activity (K562 [13]) of the same compound?
**A.** Its Activity is 27.6%.

**Q.** And the Activity (K562 [14])?
**A.** The Activity was 30.3%.
